# Results as given in ChEMBL document CHEMBL5303300, “EUbOPEN Chemogenomics Library - Multiplex” (2023).
# Values joined by “and” are separate entries in the source; they are usually repeats but may differ in a detail not shown here. Equal values may be shown once.
# System: HEK-293T
# Assay: Multiplex assay against HEK293T
# Assay type: toxicity, cell-based
# Conditions: human, number of replicates 2
# Outline: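 Cells were classed with CellPathfinder machine-learning gating, first as Hoechst high-intensity objects or normal cells, then (normal cells) as healthy, pyknosed or fragmented nuclei, and finally (pyknosed cells) as mitotic or apoptotic. Staining of live cells at seeding used Hoechst33342, BioTracker Green Microtubule Cytoskeleton Dye, MitoTracker Red and Annexin V Alexa Fluor 680, with imaging on a CQ1 microscope at 37°C and 5% CO2 after compound addition. Tubulin, mitochondrial-mass and membrane-permeability phenotypes are per cents of healthy-nucleus cells.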
# [1] = 12 h, 1 µM, compound concentration 1 uM
# [2] = 12 h, 10 µM, compound concentration 10 uM
# [3] = 24 h, 1 µM, compound concentration 1 uM
# [4] = 24 h, 10 µM, compound concentration 10 uM
# [5] = 48 h, 1 µM, compound concentration 1 uM
# [6] = 48 h, 10 µM, compound concentration 10 uM
smiles,measurement,setting,value
COc1ccc(CC[C@@H](OC(=O)[C@@H]2CCCCN2C(=O)[C@H](c2cc(OC)c(OC)c(OC)c2)C2CCCCC2)c2cccc(OCCN3CCOCC3)c2)cc1OC,Population Apoptotic (%),[1],53% and 42%
same,Population Fragmented Nuclei (%),[1],5% and 3%
same,Population Healthy Nuclei (%),[1],82% and 83%
same,Population Hoechst High Intensity Objects (%),[1],7% and 6%
same,Population Membrane Permeable-Phenotype (%),[1],7% and 6%
same,Population Mitochondria Different-Phenotype (%),[1],27% and 28%
same,Population Mitotic Cells (%),[1],46% and 57%
same,Population Normal (%),[1],92% and 93%
same,Population Pyknosed Nuclei (%),[1],11% and 12%
same,Population Tubulin-Different-Phenotype (%),[1],77% and 92%
same,Total Cell Count,[1],574 and 636
same,Population Apoptotic (%),[2],70% and 68%
same,Population Fragmented Nuclei (%),[2],2%
same,Population Healthy Nuclei (%),[2],85% and 83%
same,Population Hoechst High Intensity Objects (%),[2],10% and 11%
same,Population Membrane Permeable-Phenotype (%),[2],2%
same,Population Mitochondria Different-Phenotype (%),[2],75% and 72%
same,Population Mitotic Cells (%),[2],29% and 31%
same,Population Normal (%),[2],89% and 88%
same,Population Pyknosed Nuclei (%),[2],12% and 13%
same,Population Tubulin-Different-Phenotype (%),[2],68% and 58%
same,Total Cell Count,[2],560 and 485
same,Population Apoptotic (%),[3],46% and 44%
same,Population Fragmented Nuclei (%),[3],9% and 4%
same,Population Healthy Nuclei (%),[3],81% and 86%
same,Population Hoechst High Intensity Objects (%),[3],10% and 8%
same,Population Membrane Permeable-Phenotype (%),[3],8% and 7%
same,Population Mitochondria Different-Phenotype (%),[3],12% and 18%
same,Population Mitotic Cells (%),[3],53% and 55%
same,Population Normal (%),[3],89% and 91%
same,Population Pyknosed Nuclei (%),[3],8%
same,Population Tubulin-Different-Phenotype (%),[3],64% and 80%
same,Total Cell Count,[3],873 and 879
same,Population Apoptotic (%),[4],72% and 63%
same,Population Fragmented Nuclei (%),[4],2%
same,Population Healthy Nuclei (%),[4],82% and 81%
same,Population Hoechst High Intensity Objects (%),[4],8% and 13%
same,Population Membrane Permeable-Phenotype (%),[4],0%
same,Population Mitochondria Different-Phenotype (%),[4],89% and 88%
same,Population Mitotic Cells (%),[4],27% and 36%
same,Population Normal (%),[4],91% and 86%
same,Population Pyknosed Nuclei (%),[4],14% and 15%
same,Population Tubulin-Different-Phenotype (%),[4],56% and 52%
same,Total Cell Count,[4],512 and 487
same,Population Apoptotic (%),[5],30% and 18%
same,Population Fragmented Nuclei (%),[5],8% and 13%
same,Population Healthy Nuclei (%),[5],87% and 83%
same,Population Hoechst High Intensity Objects (%),[5],9% and 8%
same,Population Membrane Permeable-Phenotype (%),[5],6%
same,Population Mitochondria Different-Phenotype (%),[5],5% and 4%
same,Population Mitotic Cells (%),[5],69% and 81%
same,Population Normal (%),[5],90% and 91%
same,Population Pyknosed Nuclei (%),[5],3% and 2%
same,Population Tubulin-Different-Phenotype (%),[5],67% and 48%
same,Total Cell Count,[5],1619 and 1643
same,Population Apoptotic (%),[6],84% and 73%
same,Population Fragmented Nuclei (%),[6],3% and 5%
same,Population Healthy Nuclei (%),[6],84% and 83%
same,Population Hoechst High Intensity Objects (%),[6],9% and 11%
same,Population Membrane Permeable-Phenotype (%),[6],1%
same,Population Mitochondria Different-Phenotype (%),[6],79% and 83%
same,Population Mitotic Cells (%),[6],15% and 26%
same,Population Normal (%),[6],90% and 88%
same,Population Pyknosed Nuclei (%),[6],11%
same,Population Tubulin-Different-Phenotype (%),[6],62% and 60%
same,Total Cell Count,[6],551 and 526
CC(C)c1cc(-c2ccc(F)c3ccccc23)nc(N)n1,Population Apoptotic (%),[1],45% and 56%
same,Population Fragmented Nuclei (%),[1],3%
same,Population Healthy Nuclei (%),[1],88% and 87%
same,Population Hoechst High Intensity Objects (%),[1],5%
same,Population Membrane Permeable-Phenotype (%),[1],2%
same,Population Mitochondria Different-Phenotype (%),[1],15%
same,Population Mitotic Cells (%),[1],54% and 43%
same,Population Normal (%),[1],94%
same,Population Pyknosed Nuclei (%),[1],8% and 9%
same,Population Tubulin-Different-Phenotype (%),[1],54% and 59%
same,Total Cell Count,[1],775 and 598
same,Population Apoptotic (%),[2],62%
same,Population Fragmented Nuclei (%),[2],3% and 4%
same,Population Healthy Nuclei (%),[2],78% and 80%
same,Population Hoechst High Intensity Objects (%),[2],7%
same,Population Membrane Permeable-Phenotype (%),[2],1% and 0%
same,Population Mitochondria Different-Phenotype (%),[2],25% and 20%
same,Population Mitotic Cells (%),[2],37%
same,Population Normal (%),[2],92%
same,Population Pyknosed Nuclei (%),[2],18% and 15%
same,Population Tubulin-Different-Phenotype (%),[2],66% and 60%
same,Total Cell Count,[2],434 and 448
same,Population Apoptotic (%),[3],49% and 36%
same,Population Fragmented Nuclei (%),[3],6% and 4%
same,Population Healthy Nuclei (%),[3],88%
same,Population Hoechst High Intensity Objects (%),[3],7% and 9%
same,Population Membrane Permeable-Phenotype (%),[3],2% and 3%
same,Population Mitochondria Different-Phenotype (%),[3],4% and 5%
same,Population Mitotic Cells (%),[3],50% and 63%
same,Population Normal (%),[3],92% and 90%
same,Population Pyknosed Nuclei (%),[3],5% and 6%
same,Population Tubulin-Different-Phenotype (%),[3],34% and 35%
same,Total Cell Count,[3],1247 and 898
same,Population Apoptotic (%),[4],41% and 43%
same,Population Fragmented Nuclei (%),[4],7% and 6%
same,Population Healthy Nuclei (%),[4],84% and 82%
same,Population Hoechst High Intensity Objects (%),[4],7% and 6%
same,Population Membrane Permeable-Phenotype (%),[4],2% and 1%
same,Population Mitochondria Different-Phenotype (%),[4],14% and 12%
same,Population Mitotic Cells (%),[4],58% and 56%
same,Population Normal (%),[4],92% and 93%
same,Population Pyknosed Nuclei (%),[4],8% and 10%
same,Population Tubulin-Different-Phenotype (%),[4],46% and 42%
same,Total Cell Count,[4],675 and 625
same,Population Apoptotic (%),[5],10% and 18%
same,Population Fragmented Nuclei (%),[5],16% and 10%
same,Population Healthy Nuclei (%),[5],81% and 85%
same,Population Hoechst High Intensity Objects (%),[5],9% and 10%
same,Population Membrane Permeable-Phenotype (%),[5],5%
same,Population Mitochondria Different-Phenotype (%),[5],0% and 1%
same,Population Mitotic Cells (%),[5],90% and 81%
same,Population Normal (%),[5],90% and 89%
same,Population Pyknosed Nuclei (%),[5],2% and 4%
same,Population Tubulin-Different-Phenotype (%),[5],17% and 23%
same,Total Cell Count,[5],3182 and 1908
same,Population Apoptotic (%),[6],20% and 37%
same,Population Fragmented Nuclei (%),[6],14% and 10%
same,Population Healthy Nuclei (%),[6],81% and 86%
same,Population Hoechst High Intensity Objects (%),[6],8% and 7%
same,Population Membrane Permeable-Phenotype (%),[6],6% and 2%
same,Population Mitochondria Different-Phenotype (%),[6],2% and 3%
same,Population Mitotic Cells (%),[6],80% and 62%
same,Population Normal (%),[6],91% and 92%
same,Population Pyknosed Nuclei (%),[6],3% and 2%
same,Population Tubulin-Different-Phenotype (%),[6],26% and 24%
same,Total Cell Count,[6],1507 and 1327
